Results taken from paper PMC9290681 (British Journal of Pharmacology, 2020).

Legend:
TRPM3α1 [1] = target: T1, TRPM3α1 (Mus musculus, UniProt J9SQF3); assay: Whole-cell patch clamp, HEK293T cells expressing TRPM3α1; type: cell-based; details: for block of CIM0216-induced currents: CIM0216 1 μM, isosakuranetin 5 μM; for block of CIM0216-induced currents / block of clotrimazole-induced currents: diclofenac 100 μM, primidone 25 μM; for block of CIM0216-induced currents / block of clotrimazole-induced currents / whole-cell current increase: ±80 mV; for block of clotrimazole-induced currents: Clt 10 μM; for whole-cell current increase: Nif 50 μM
TRPM3α2 = TRPM3α2 (Mus musculus, UniProt J9SQF3); assay: Whole-cell patch clamp, HEK293T cells expressing TRPM3α2; type: cell-based, murine; details: for block of CIM0216-induced currents: isosakuranetin 5 μM, diclofenac 100 μM, primidone 25 μM
TRPM3α1 [2] = target: T1, TRPM3α1; assay: Calcium microfluorimetry, HEK293T cells transiently transfected with TRPM3α1; type: cell-based; details: for intracellular calcium response: PS 40 μM, Nif 50 μM, Clt 10 μM, CIM0216 1 μM, Fura-2; for calcium signal at high agonist concentrations: PS 50, 100 and 200 μM, Nif 100 and 200 μM
TRPM3α1 Δ3d = assay: Whole-cell patch clamp, deletion mutant TRPM3α1 Δ3d; type: cell-based, mouse; details: for block of clotrimazole-activated currents: isosakuranetin 5 μM, diclofenac 100 μM, primidone 25 μM
[3] = target: TRPM3α2_D1064_A_P1065 (TRPM3α2 +1) (Mus musculus, UniProt J9SQF3, INS1087A); assay: Whole-cell patch clamp, insertion mutant TRPM3α2 +1; type: cell-based; details: for block of clotrimazole-evoked currents / block of pregnenolone sulphate-induced currents: isosakuranetin 5 μM, diclofenac 100 μM, primidone 25 μM
TRPM3α1 Δ6b = TRPM3α1 Δ6b (Mus musculus, UniProt J9SQF3, DEL1071-1076); assay: Whole-cell patch clamp, deletion mutant TRPM3α1 Δ6b; type: cell-based; details: for block of clotrimazole-activated currents: Clt 10 μM, isosakuranetin 5 μM, diclofenac 100 μM, primidone 25 μM
[4] = tested on: short pore loop TRPM3α variants (α2–α6); type: cell-based, mouse; details: PS 40 μM, Nif 50 μM; all isoforms α2–α6
In short: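 HEK293T cells transiently transfected 48 h before imaging were loaded with Fura-2 AM for 20 min at 37°C. Ratios at 340/380 nm excitation were converted to absolute calcium by Grynkiewicz calibration. Response was taken as maximum minus basal during the stimulus. Only cells responding to a final ionomycin challenge were counted. At least three independent coverslips were used.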

TRPM3α1 Δ3a = assay: Whole-cell patch clamp, deletion mutant TRPM3α1 Δ3a; type: cell-based, mouse; details: n=5
TRPM3α1 Δ3b = assay: Whole-cell patch clamp, deletion mutant TRPM3α1 Δ3b; type: cell-based, mouse; details: n=5
TRPM3α1 Δ3c = assay: Whole-cell patch clamp, deletion mutant TRPM3α1 Δ3c; type: cell-based, mouse; details: n=5
TRPM3α1 Δ12 = TRPM3α1 Δ12 (Mus musculus, UniProt J9SQF3, DEL1065-1076); assay: Whole-cell patch clamp, deletion mutant TRPM3α1 Δ12; type: cell-based; details: PS 40 μM, n=6
[5] = target: TRPM3α2 D1064_AA_P1065 (TRPM3α2 +2) (Mus musculus, UniProt J9SQF3, INS1087AA); assay: Whole-cell patch clamp, insertion mutant TRPM3α2 +2; type: cell-based; details: PS 40 μM, n=4
TRPM3α2 +4 = TRPM3α2 +4 (Mus musculus, UniProt J9SQF3, INS1087AAAA); assay: Whole-cell patch clamp, insertion mutant TRPM3α2 +4; type: cell-based; details: PS 40 μM, n=6
TRPM3α1 A1077P (α1 A‐P) = TRPM3α1 A1077P (α1 A‐P) (Mus musculus, UniProt J9SQF3, A1077P); assay: Whole-cell patch clamp, mutant TRPM3α1 A1077P; type: cell-based; details: PS 40 μM, n=6
[6] = target: TRPM3α1 and TRPM3α2 co-expressed (Mus musculus, UniProt J9SQF3); assay: Calcium microfluorimetry, HEK293 cells co-transfected with TRPM3α1 and TRPM3α2; type: cell-based; details: PS 40 μM, Clt 10 μM; TRPM3α2 cDNA 0.5 μg with TRPM3α1 cDNA 0, 1.5 and 3 μg
TRPM3α2 +5 = TRPM3α2 +5 (Mus musculus, UniProt J9SQF3, INS1087AAAAA); assay: Whole-cell patch clamp, insertion mutant TRPM3α2 +5; type: cell-based; details: PS 40 μM, n=4
[7] = target: T2, short pore loop TRPM3α isoforms (α2–α6) (Mus musculus, UniProt J9SQF3); assay: Whole-cell patch clamp, HEK293T cells expressing short pore loop TRPM3α isoforms; type: cell-based; details: PS 40 μM, Clt 10 μM; ±80 mV
T2 sequence (J9SQF3 852-1200 limits assumed): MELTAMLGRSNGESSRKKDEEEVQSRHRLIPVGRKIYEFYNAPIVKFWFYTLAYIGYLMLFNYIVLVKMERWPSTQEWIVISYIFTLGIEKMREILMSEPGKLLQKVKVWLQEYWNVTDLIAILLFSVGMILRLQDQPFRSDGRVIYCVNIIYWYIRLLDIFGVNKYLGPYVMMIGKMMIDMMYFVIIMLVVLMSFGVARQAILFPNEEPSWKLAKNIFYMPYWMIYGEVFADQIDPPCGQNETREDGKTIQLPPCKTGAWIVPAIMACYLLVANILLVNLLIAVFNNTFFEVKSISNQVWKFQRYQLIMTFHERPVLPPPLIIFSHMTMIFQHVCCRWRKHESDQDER

TRPM3α2 +3 = TRPM3α2 +3 (Mus musculus, UniProt J9SQF3, INS1087AAA); assay: Whole-cell patch clamp, insertion mutant TRPM3α2 +3; type: cell-based; details: PS 40 μM, n=5
TRPM3α1 Δ6a = TRPM3α1 Δ6a (Mus musculus, UniProt J9SQF3, DEL1065-1070); assay: Whole-cell patch clamp, deletion mutant TRPM3α1 Δ6a; type: cell-based; details: PS 40 μM, n=4

## Cc1cc(NC(=O)C(c2ccccc2)N2CCCc3ccccc32)no1 (stereo not drawn) [CIM0216]
TRPM3α1 [1]; read-out: EC50 of current activation, CIM0216, outwardly rectifying currents
  EC50: 0.57 ± 0.05 µM
TRPM3α2; CIM0216 1 μM, ±80 mV
  whole-cell current increase: robust increase in both inward and outward currents
TRPM3α1 [2]
  intracellular calcium response: sizable increases in intracellular calcium

## CCC1(c2ccccc2)C(=O)NCNC1=O [primidone, Primidone]
TRPM3α1 [1]
  block of CIM0216-induced currents: full block
  block of clotrimazole-induced currents: only partially blocked
TRPM3α2; CIM0216 1 μM, ±80 mV
  block of CIM0216-induced currents: full block
TRPM3α1 Δ3d; Clt 10 μM
  block of clotrimazole-activated currents: only a partial block
[3]
  block of clotrimazole-evoked currents: ineffective
  block of pregnenolone sulphate-induced currents: fully block
TRPM3α1 Δ6b
  block of clotrimazole-activated currents: only a partial block

## COC(=O)C1=C(C)NC(C)=C(C(=O)OC)C1c1ccccc1[N+](=O)[O-] [nifedipine, Nifedipine]
TRPM3α1 [1]; PS 40 μM
  whole-cell current increase: without effect
[4]
  intracellular calcium response: robust calcium responses
TRPM3α1 [2]
  intracellular calcium response: did not induce any detectable calcium rise
  calcium signal at high agonist concentrations: did not induce any detectable calcium signal

## O=C(O)Cc1ccccc1Nc1c(Cl)cccc1Cl [diclofenac, Diclofenac]
TRPM3α1 [1]
  block of CIM0216-induced currents: full block
  block of clotrimazole-induced currents: only partially blocked
TRPM3α2; CIM0216 1 μM, ±80 mV
  block of CIM0216-induced currents: full block
TRPM3α1 Δ3d; Clt 10 μM
  block of clotrimazole-activated currents: only a partial block
[3]
  block of clotrimazole-evoked currents: ineffective
  block of pregnenolone sulphate-induced currents: fully block
TRPM3α1 Δ6b
  block of clotrimazole-activated currents: only a partial block

## Clc1ccccc1C(c1ccccc1)(c1ccccc1)n1ccnc1 [clotrimazole, Clotrimazole]
TRPM3α1 Δ3a; Clt 10 μM, +80 mV
  Clt +80 mV ΔI density: 430.6 ± 74.8 pA/pF
TRPM3α1 Δ3a; Clt 10 μM, −80 mV
  Clt −80 mV ΔI density: −355.3 ± 55.5 pA/pF
TRPM3α1 Δ3b; Clt 10 μM, +80 mV
  Clt +80 mV ΔI density: 149.2 ± 21.2 pA/pF
TRPM3α1 Δ3b; Clt 10 μM, −80 mV
  Clt −80 mV ΔI density: −122.8 ± 13.9 pA/pF
TRPM3α1 Δ3c; Clt 10 μM, +80 mV
  Clt +80 mV ΔI density: 242.5 ± 17.2 pA/pF
TRPM3α1 Δ3c; Clt 10 μM, −80 mV
  Clt −80 mV ΔI density: −225.3 ± 13.8 pA/pF
TRPM3α1 Δ3d; Clt 10 μM, +80 mV, n=5
  Clt +80 mV ΔI density: 269.2 ± 55.2 pA/pF
TRPM3α1 Δ3d; Clt 10 μM, −80 mV, n=5
  Clt −80 mV ΔI density: −259.7 ± 53.1 pA/pF

## CC(=O)[C@H]1CC[C@H]2[C@@H]3CC=C4C[C@@H](OS(=O)(=O)[O-])CC[C@]4(C)[C@H]3CC[C@]12C.[Na+] [pregnenolone sulphate, Pregnenolone sulphate sodium salt]
TRPM3α1 Δ3a; PS 40 μM, +80 mV
  PS +80 mV ΔI density: 0.01 ± 0.2 pA/pF
TRPM3α1 Δ3a; PS 40 μM, −80 mV
  PS −80 mV ΔI density: 0.3 ± 0.3 pA/pF
TRPM3α1 Δ12; +80 mV
  PS +80 mV ΔI density: 35.6 ± 13.9 pA/pF
TRPM3α1 Δ12; −80 mV
  PS −80 mV ΔI density: −3.8 ± 1.7 pA/pF
[5]; +80 mV
  PS +80 mV ΔI density: 1.2 ± 0.6 pA/pF
[5]; −80 mV
  PS −80 mV ΔI density: −0.1 ± 0.2 pA/pF
TRPM3α1 [1]; PS 40 μM on Clt 10 μM currents, at +80 mV
  inhibition of clotrimazole-activated currents by co-application: 10.5 ± 5.1%
TRPM3α1 [1]; PS 40 μM
  whole-cell current increase: did not evoke any increase in current amplitude
TRPM3α1 [1]; PS 40 μM, +80 mV, n=5
  PS +80 mV ΔI density: −1.0 ± 0.85 pA/pF
TRPM3α1 [1]; PS 40 μM, −80 mV, n=5
  PS −80 mV ΔI density: 0.2 ± 0.1 pA/pF
TRPM3α2 +4; +80 mV
  PS +80 mV ΔI density: 1.1 ± 0.4 pA/pF
TRPM3α2 +4; −80 mV
  PS −80 mV ΔI density: −0.3 ± 0.2 pA/pF
TRPM3α1 A1077P (α1 A‐P); +80 mV
  PS +80 mV ΔI density: −0.4 ± 0.6 pA/pF
TRPM3α1 A1077P (α1 A‐P); −80 mV
  PS −80 mV ΔI density: −0.1 ± 0.3 pA/pF
[6]
  calcium increase in co-expressing cells versus TRPM3α2 alone: significantly reduced
[4]
  intracellular calcium response: robust calcium responses
TRPM3α2 +5; +80 mV
  PS +80 mV ΔI density: 1.2 ± 0.6 pA/pF
TRPM3α2 +5; −80 mV
  PS −80 mV ΔI density: −0.1 ± 0.1 pA/pF
TRPM3α2; PS 40 μM, +80 mV, n=11
  PS +80 mV ΔI density: 38.1 ± 12.9 pA/pF
TRPM3α2; PS 40 μM, −80 mV, n=11
  PS −80 mV ΔI density: −1.9 ± 0.5 pA/pF
[7]
  whole-cell current increase: robust current increases
TRPM3α2 +3; +80 mV
  PS +80 mV ΔI density: 7.8 ± 2.0 pA/pF
TRPM3α2 +3; −80 mV
  PS −80 mV ΔI density: −1.3 ± 0.4 pA/pF
TRPM3α1 Δ3b; PS 40 μM, +80 mV
  PS +80 mV ΔI density: −0.5 ± 0.4 pA/pF
TRPM3α1 Δ3b; PS 40 μM, −80 mV
  PS −80 mV ΔI density: 0.1 ± 0.04 pA/pF
TRPM3α1 Δ6a; +80 mV
  PS +80 mV ΔI density: 0.25 ± 0.2 pA/pF
TRPM3α1 Δ6a; −80 mV
  PS −80 mV ΔI density: −0.05 ± 0.3 pA/pF
TRPM3α1 Δ3c; PS 40 μM, +80 mV
  PS +80 mV ΔI density: −0.1 ± 0.1 pA/pF
TRPM3α1 Δ3c; PS 40 μM, −80 mV
  PS −80 mV ΔI density: 0.2 ± 0.1 pA/pF
TRPM3α1 Δ3d; PS 40 μM, +80 mV, n=5
  PS +80 mV ΔI density: 0.04 ± 0.3 pA/pF
TRPM3α1 Δ3d; PS 40 μM, −80 mV, n=5
  PS −80 mV ΔI density: 0.01 ± 0.04 pA/pF
TRPM3α1 [2]
  intracellular calcium response: did not induce any detectable calcium rise
  calcium signal at high agonist concentrations: did not induce any detectable calcium signal
[3]; PS 40 μM, +80 mV, n=4
  PS +80 mV ΔI density: 45.2 ± 18.6 pA/pF
[3]; PS 40 μM, −80 mV, n=4
  PS −80 mV ΔI density: −2.2 ± 0.6 pA/pF
TRPM3α1 Δ6b; PS 40 μM, +80 mV, n=5
  PS +80 mV ΔI density: 0.3 ± 0.1 pA/pF
TRPM3α1 Δ6b; PS 40 μM, −80 mV, n=5
  PS −80 mV ΔI density: −0.2 ± 0.02 pA/pF
